# Source: ChEMBL document CHEMBL1146717, “Investigation of novel fumagillin analogues as angiogenesis inhibitors” (Bioorg Med Chem Lett, 2004)
# How the values were obtained:
# HUVEC [1] = assay: Tested for inhibition of the human umbilical vein endothelial cell (HUVEC) proliferation
# HUVEC [2] = assay: Percent remained in HUVEC lysate after 0.5 hr in presence of epoxide hydrolase (EH) along with inhibitor (Compound used as hydrolysate); Expressed as % remaining; type: functional, Homo sapiens
# Outline: (§1)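 Epoxide hydrolase (1 mg/mL protein, final) was co-incubated at 37 °C with the compound (2 mM) plus cyclohexene oxide (50 mM) as EH inhibitor. Substrate remaining and hydrolysate were quantified at 3 min, 0.5 h and 2 h as % values, with an estimated error of 10–15%.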
# HUVEC [3] = assay: Percent stability determined after 0 hr in HUVEC lysate; expressed as % remaining; type: functional, Homo sapiens
# Outline: (§2)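 Compound (1 mM) was incubated in HUVEC lysate at 37 °C and sampled at 0, 4 and 20 h. Results are expressed as % of compound remaining, with an estimated measurement error of 10–15%.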
# HUVEC [4] = assay: Percent remained in HUVEC lysate after 2 hr in presence of epoxide hydrolase (EH) along with inhibitor (Control = 103) (Compound used as substrate); Expressed as % remaining; type: functional, Homo sapiens; outline: as §1
# HUVEC [5] = assay: Percent remained in HUVEC lysate after 3 min in presence of epoxide hydrolase (EH) (Control = 100) (Compound used as substrate); Expressed as % remaining; type: functional, Homo sapiens
# Outline: (§3)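 Each compound at 2 mM incubated at 37 °C with epoxide hydrolase (1 mg/mL protein, final), alongside a no-enzyme control. Substrate remaining and hydrolysate formed were quantified at 3 min, 0.5 h and 2 h as % values. Estimated measurement error is 10–15%.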
# HUVEC [6] = assay: Percent stability after 4 hr in HUVEC lysate; Expressed as % remaining; type: functional, Homo sapiens; outline: as §2
# HUVEC [7] = assay: Percent remained in HUVEC lysate after 0.5 hr in presence of epoxide hydrolase (EH) (Compound used as hydrolysate); Expressed as % remaining; type: functional, Homo sapiens; outline: as §3
# HUVEC [8] = assay: Percent remained in HUVEC lysate after 2 hr in presence of epoxide hydrolase (EH) (Control = 100) (Compound used as substrate); Expressed as % remaining; type: functional, Homo sapiens; outline: as §3
# HUVEC [9] = assay: Percent stability after 20 hr in HUVEC culture medium; expressed as % remaining; type: functional, Homo sapiens
# HUVEC [10] = assay: Percent stability determined after 20 hr in HUVEC lysate; expressed as % remaining; type: functional, Homo sapiens; outline: as §2
# HUVEC [11] = assay: Percent remained in HUVEC lysate after 3 min in presence of epoxide hydrolase (EH) (Compound used as hydrolysate); Expressed as % remaining; type: functional, Homo sapiens; outline: as §3
# HUVEC [12] = assay: Percent stability after 0 hr in HUVEC culture medium; expressed as % remaining; type: functional, Homo sapiens
# HUVEC [13] = assay: Percent remained in HUVEC lysate after 2 hr in presence of epoxide hydrolase (EH) along with inhibitor (Compound used as hydrolysate); Expressed as % remaining; type: functional, Homo sapiens; outline: as §1
# HUVEC [14] = assay: Percent remained in HUVEC lysate after 0.5 hr in presence of epoxide hydrolase (EH) along with inhibitor (Control = 103) (Compound used as substrate); Expressed as % remaining; type: functional, Homo sapiens; outline: as §1
# HUVEC [15] = assay: Percent remained in HUVEC lysate after 2 hr in presence of epoxide hydrolase (EH) (Compound used as hydrolysate); Expressed as % remaining; type: functional, Homo sapiens; outline: as §3
# HUVEC [16] = assay: Percent remained in HUVEC lysate after 0.5 hr in presence of epoxide hydrolase (EH) (Control = 103) (Compound used as substrate); Expressed as % remaining; type: functional, Homo sapiens; outline: as §3
# HUVEC [17] = assay: Percent remained in HUVEC lysate after 3 min in presence of epoxide hydrolase (EH) along with inhibitor (Control = 100) (Compound used as substrate); Expressed as % remaining; type: functional, Homo sapiens; outline: as §1
# HUVEC [18] = assay: Percent stability after 4 hr in HUVEC culture medium; expressed as % remaining; type: functional, Homo sapiens
# HUVEC [19] = assay: Percent remained in HUVEC lysate after 2 hr in presence of epoxide hydrolase (EH) along with inhibitor (Control = 106) used as substrate; Expressed as % remaining; type: functional, Homo sapiens; outline: as §1
# HUVEC [20] = assay: Percent remained in HUVEC lysate after 0.5 hr in presence of epoxide hydrolase (EH) along with inhibitor (Control = 92) (Compound used as substrate); Expressed as % remaining; type: functional, Homo sapiens; outline: as §1
# HUVEC [21] = assay: Percent remained in HUVEC lysate after 3 min in presence of epoxide hydrolase (EH) used as hydrolysate; Expressed as % remaining; type: functional, Homo sapiens; outline: as §3
# HUVEC [22] = assay: Percent remained in HUVEC lysate after 2 hr in presence of epoxide hydrolase (EH) along with inhibitor (Control = 90) (Compound used as substrate); Expressed as % remaining; type: functional, Homo sapiens; outline: as §1
# HUVEC [23] = assay: Percent stability determined after 20 hr in HUVEC lysate; Expressed as % remaining; type: functional, Homo sapiens; outline: as §2
# HUVEC [24] = assay: Percent stability determined after 4 hr in HUVEC culture medium; Expressed as % remaining; type: functional, Homo sapiens
# HUVEC [25] = assay: Percent stability determined after 4 hr in HUVEC lysate; Expressed as % remaining; type: functional, Homo sapiens; outline: as §2
# HUVEC [26] = assay: Percent stability determined after 20 hr in HUVEC culture medium; Expressed as % remaining; type: functional, Homo sapiens
# HUVEC [27] = assay: Percent stability determined after 0 hr in HUVEC lysate; Expressed as % remaining; type: functional, Homo sapiens; outline: as §2
# HUVEC [28] = assay: Percent stability determined after 0 hr in HUVEC culture medium; Expressed as % remaining; type: functional, Homo sapiens
# [29] = molecular target: Methionine aminopeptidase 2 (Homo sapiens, UniProt P50579); assay: Inhibitory activity against Methionine aminopeptidase 2
# Sequence of Methionine aminopeptidase 2 (P50579 whole entry): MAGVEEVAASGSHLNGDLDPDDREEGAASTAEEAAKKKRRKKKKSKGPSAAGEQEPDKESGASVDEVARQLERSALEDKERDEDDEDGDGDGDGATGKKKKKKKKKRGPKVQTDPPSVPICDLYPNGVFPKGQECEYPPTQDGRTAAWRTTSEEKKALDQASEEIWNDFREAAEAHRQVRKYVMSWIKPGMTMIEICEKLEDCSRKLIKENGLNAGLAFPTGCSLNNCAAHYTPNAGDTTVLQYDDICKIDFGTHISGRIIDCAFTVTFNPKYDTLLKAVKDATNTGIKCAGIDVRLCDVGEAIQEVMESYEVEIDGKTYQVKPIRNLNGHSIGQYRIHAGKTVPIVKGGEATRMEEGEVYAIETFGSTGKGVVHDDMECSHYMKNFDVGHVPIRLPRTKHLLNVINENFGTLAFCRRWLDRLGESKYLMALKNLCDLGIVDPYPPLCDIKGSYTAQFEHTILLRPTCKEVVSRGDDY
compound,measurement,setting,value
CO[C@@H]1[C@H](OC(C)=O)CC[C@]2(CO2)[C@H]1[C@@]1(C)O[C@@H]1CC=C(C)C,EC50,HUVEC [1],3 nM
CO[C@@H]1[C@H](OC(N)=O)CC[C@]2(CO2)[C@H]1/C(C)=N/OCc1ccccc1,Activity,HUVEC [2],15%
same,Activity,HUVEC [3],100%
same,Activity,HUVEC [4],60%
same,Activity,HUVEC [5],10%
same,Activity,HUVEC [6],20%
same,Activity,HUVEC [7],95%
same,Activity,HUVEC [8],1%
same,Activity,HUVEC [9],69%
same,Activity,HUVEC [10],3%
same,Activity,HUVEC [11],93%
same,EC50,HUVEC [1],88 nM
same,Activity,HUVEC [12],100%
same,Activity,HUVEC [13],60%
same,Activity,HUVEC [14],95%
same,Activity,HUVEC [15],100%
same,Activity,HUVEC [16],2%
same,Activity,HUVEC [17],106%
same,Activity,HUVEC [18],90%
CO[C@@H]1[C@H](OC(C)=O)CC[C@]2(CO2)[C@H]1/C(C)=N/OCc1ccccc1,EC50,HUVEC [1],450 nM
CO[C@@H]1[C@H](OC(N)=O)CC[C@]2(CO2)[C@H]1[C@@]1(C)O[C@@H]1CC=C(C)C,Activity,HUVEC [5],84%
same,Activity,HUVEC [7],103%
same,Activity,HUVEC [11],22%
same,EC50,HUVEC [1],0.65 nM
same,Activity,HUVEC [19],107%
same,Activity,HUVEC [14],109%
same,Activity,HUVEC [15],100%
same,Activity,HUVEC [17],98%
CO[C@@H]1[C@H](OC(N)=O)CC[C@]2(CO2)[C@H]1/C(C)=C/CC=C(C)C,Activity,HUVEC [2],21%
same,Activity,HUVEC [3],100%
same,Activity,HUVEC [5],18%
same,Activity,HUVEC [6],36%
same,Activity,HUVEC [7],79%
same,Activity,HUVEC [20],75%
same,Activity,HUVEC [9],68%
same,Activity,HUVEC [21],77%
same,Activity,HUVEC [10],1%
same,Activity,HUVEC [22],5%
same,EC50,HUVEC [1],490 nM
same,Activity,HUVEC [12],100%
same,Activity,HUVEC [13],87%
same,Activity,HUVEC [15],100%
same,Activity,HUVEC [17],108%
same,Activity,HUVEC [18],76%
CCN1CCN(C(=O)O[C@@H]2CC[C@]3(CO3)[C@@H]([C@@]3(C)O[C@@H]3CC=C(C)C)[C@@H]2OC)CC1,Activity,HUVEC [23],76%
same,Activity,HUVEC [24],95%
same,Activity,HUVEC [25],91%
same,Activity,HUVEC [26],75%
same,Activity,HUVEC [27],100%
same,Activity,HUVEC [28],100%
CO[C@@H]1[C@H](OC(=O)/C=C/C=C/C=C/C=C/C(=O)O)CC[C@]2(CO2)[C@H]1[C@@]1(C)O[C@@H]1CC=C(C)C [FUMAGILLIN],IC50,[29],0.63 nM
same,EC50,HUVEC [1],0.82 nM
